Laboratory results as given in ChEMBL document CHEMBL4145669 (J Med Chem, 2018).
Square brackets hold non-standard residues; d marks the D form. Peptide text beside a SMILES is read from it. hPhe = N[C@@H](CCc1ccccc1)C(=O)O; Nle = CCCC[C@H](N)C(=O)O; Dap = NC[C@H](N)C(=O)O

What was measured:
[1] = target: Melanocyte-stimulating hormone receptor (Mus musculus, UniProt Q01727); experiment: Agonist activity at mouse MC1R expressed in HEK293 cells incubated for 2 hrs by AlphaScreen cAMP assay; type: functional, cell-based
Summary of the method: (§1)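 HEK293 cells stably expressing mouse MC1R, about 90% confluent, were detached with Versene and suspended at 10,000 cells/μL in stimulation buffer (HBSS, 0.5 mM IBMX, 5 mM HEPES, 0.1% BSA, pH 7.4) with anti-cAMP acceptor beads. Compound was added for 2 h at room temperature in the dark, then donor beads/biotinylated cAMP in lysis buffer for 2 h, followed by AlphaScreen read. Doses went up to 100 μM in duplicate wells, ≥3 experiments. EC50 came from nonlinear regression, with efficacy as a percent of NDP-MSH.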

[2] = target: Melanocyte-stimulating hormone receptor (Mus musculus) (UniProt Q01727); experiment: Agonist activity at mouse MC1R expressed in HEK293 cells at 100 uM incubated for 2 hrs by AlphaScreen cAMP assay relative to NDP-MSH; type: functional, cell-based; summary of the method: as §1
Melanocortin receptor 5 = Melanocortin receptor 5 (Mus musculus, UniProt P41149); experiment: Inverse agonist activity at mouse MC5R expressed in HEK293 cells incubated for 2 hrs by AlphaScreen cAMP assay; type: functional, cell-based
Summary of the method: (§2)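 In the mouse MC5R HEK293 stable line, cells in IBMX-containing stimulation buffer with anti-cAMP acceptor beads were exposed to compound at up to 100 μM for 2 h at room temperature in the dark. Donor beads/biotinylated cAMP were then added for 2 h before AlphaScreen reading. Signal was normalized to basal response to give a percent difference from basal. Duplicate wells, ≥3 independent experiments.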

[3] = target: Melanocortin receptor 5 (Mus musculus) (UniProt P41149); experiment: Inverse agonist activity at mouse MC5R expressed in HEK293 cells at 100 uM incubated for 2 hrs by AlphaScreen cAMP assay; type: functional, cell-based; summary of the method: as §2
[4] = target: Melanocortin receptor 3 (Mus musculus) (UniProt P33033); experiment: Agonist activity at mouse MC3R expressed in HEK293 cells at 100 uM incubated for 2 hrs by AlphaScreen cAMP assay relative to untreated control; type: functional, cell-based
[5] = target: Melanocortin receptor 4 (Mus musculus) (UniProt P56450); experiment: Agonist activity at mouse MC4R expressed in HEK293 cells at 100 uM incubated for 2 hrs by AlphaScreen cAMP assay relative to untreated control; type: functional, cell-based
Melanocortin receptor 3 = Melanocortin receptor 3 (Mus musculus, UniProt P33033); experiment: Antagonist activity at mouse MC3R expressed in HEK293 cells assessed as reduction in NDP-MSH-induced response incubated for 2 hrs by AlphaScreen cAMP assay based Schild analysis; type: functional, cell-based; conditions: read-out: pA2 (converted)
Melanocortin receptor 4 = Melanocortin receptor 4 (Mus musculus, UniProt P56450); experiment: Antagonist activity at mouse MC4R expressed in HEK293 cells assessed as reduction in NDP-MSH-induced response incubated for 2 hrs by AlphaScreen cAMP assay based Schild analysis; type: functional, cell-based; conditions: read-out: pA2 (converted)
Mus musculus = species on record: Mus musculus; experiment: Selectivity index, ratio of pA2 for antagonist activity at mouse MC3R expressed in HEK293 cells to pA2 for antagonist activity at mouse MC4R expressed in HEK293 cells; type: cell-based
[6] = target: Melanocortin receptor 4 (Mus musculus) (UniProt P56450); experiment: Potency index, ratio of pA2 for test compound to pA2 for AGRP for antagonist activity at mouse MC4R expressed in HEK293 cells assessed as reduction in NDP-MSH-induced response incubated for 2 hrs by AlphaScreen cAMP assay based Schild analysis; type: functional, cell-based

Melanocortin receptor 3, sequence (P33033 whole entry): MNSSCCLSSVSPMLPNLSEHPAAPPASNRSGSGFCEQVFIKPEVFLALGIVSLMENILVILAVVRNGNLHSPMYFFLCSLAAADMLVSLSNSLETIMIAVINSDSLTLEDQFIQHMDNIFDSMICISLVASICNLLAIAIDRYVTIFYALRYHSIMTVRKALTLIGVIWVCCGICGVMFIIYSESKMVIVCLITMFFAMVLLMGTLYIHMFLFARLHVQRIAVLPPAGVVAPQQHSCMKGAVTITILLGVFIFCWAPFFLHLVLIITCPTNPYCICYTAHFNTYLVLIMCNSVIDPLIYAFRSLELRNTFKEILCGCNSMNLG
Melanocortin receptor 3 (Mus musculus), sequence (P33033 whole entry): as above
Melanocortin receptor 5 (Mus musculus), sequence (P41149 whole entry): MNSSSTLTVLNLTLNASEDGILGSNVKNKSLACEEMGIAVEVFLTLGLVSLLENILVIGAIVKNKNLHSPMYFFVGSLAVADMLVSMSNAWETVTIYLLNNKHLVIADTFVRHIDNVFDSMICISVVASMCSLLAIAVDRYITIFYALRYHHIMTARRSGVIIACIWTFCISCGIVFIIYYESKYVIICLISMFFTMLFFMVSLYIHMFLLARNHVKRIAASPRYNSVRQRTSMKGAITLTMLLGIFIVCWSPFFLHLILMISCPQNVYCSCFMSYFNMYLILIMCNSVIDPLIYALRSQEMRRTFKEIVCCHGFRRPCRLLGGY
Melanocortin receptor 5, sequence (P41149 whole entry): as above
Melanocortin receptor 4, sequence (P56450 whole entry): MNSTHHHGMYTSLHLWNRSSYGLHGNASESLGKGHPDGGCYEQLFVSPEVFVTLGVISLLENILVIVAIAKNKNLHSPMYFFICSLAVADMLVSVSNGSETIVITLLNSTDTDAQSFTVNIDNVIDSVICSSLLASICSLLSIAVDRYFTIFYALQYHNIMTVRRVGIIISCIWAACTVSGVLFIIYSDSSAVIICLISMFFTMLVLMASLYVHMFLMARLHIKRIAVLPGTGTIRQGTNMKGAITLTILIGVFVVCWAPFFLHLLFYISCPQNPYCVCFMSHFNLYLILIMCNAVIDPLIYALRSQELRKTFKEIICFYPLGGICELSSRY
Melanocortin receptor 4 (Mus musculus), sequence (P56450 whole entry): as above
Melanocyte-stimulating hormone receptor (Mus musculus), sequence (Q01727 whole entry, looked up): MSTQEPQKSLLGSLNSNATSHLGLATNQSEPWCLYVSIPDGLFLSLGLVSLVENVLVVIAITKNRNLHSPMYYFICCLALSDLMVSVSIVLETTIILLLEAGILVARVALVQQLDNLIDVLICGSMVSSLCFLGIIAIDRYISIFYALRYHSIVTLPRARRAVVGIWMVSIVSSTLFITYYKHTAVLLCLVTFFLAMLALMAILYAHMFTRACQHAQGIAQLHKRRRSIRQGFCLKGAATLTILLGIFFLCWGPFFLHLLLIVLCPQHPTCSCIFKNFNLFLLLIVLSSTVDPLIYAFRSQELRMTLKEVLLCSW
Melanocyte-stimulating hormone receptor, sequence (Q01727 whole entry): as the sequence (Q01727 whole entry, looked up) above

Compound | EC50 [1] | Activity [2] | EC50 (Melanocortin receptor 5) | Activity [3] | Activity [4] | Activity [5] | Kb (Melanocortin receptor 3) | Kb (Melanocortin receptor 4) | Ratio (Mus musculus) | Ratio [6]
CCCC[C@@H]1NC(=O)[C@H](C)NC(=O)[C@H](CN)NC(=O)[C@H](CCc2ccccc2)NC(=O)[C@H](Cc2ccccc2)NC(=O)[C@H](CCCNC(=N)N)NC(=O)[C@@H]2CCCN2C(=O)[C@H]2CCCN2C1=O (cyclo(RF[hPhe][Dap]A[Nle][dP]P)) | > 100000 nM | < 20% | > 100000 nM | < 20% | < 20% | < 20% | 200 nM | 0.794 nM | 250 | 
CCCC[C@@H]1NC(=O)[C@H](CO)NC(=O)[C@H](CCCNC(=N)N)NC(=O)[C@H](Cc2ccccc2)NC(=O)[C@H](Cc2ccccc2)NC(=O)[C@H](CCCNC(=N)N)NC(=O)[C@@H]2CCCN2C(=O)[C@H]2CCCN2C1=O (cyclo(RFFRS[Nle][dP]P)) | > 100000 nM | < 20% | > 100000 nM | < 20% | < 20% | < 20% | 79.4 nM | 0.251 nM | 320 | 
C[C@@H]1NC(=O)[C@H](CCCNC(=N)N)NC(=O)[C@H](CCc2ccccc2)NC(=O)[C@H](Cc2ccccc2)NC(=O)[C@H](CCCNC(=N)N)NC(=O)[C@@H]2CCCN2C(=O)[C@H]2CCCN2C(=O)[C@H](Cc2ccccc2)NC1=O (cyclo(RF[hPhe]RAF[dP]P)) |  | 25% | > 100000 nM | < 20% | < 20% | < 20% | 10 nM | 1.26 nM | 8 | 
CCCC[C@@H]1NC(=O)[C@H](C)NC(=O)[C@H](CN)NC(=O)[C@H](Cc2ccccc2)NC(=O)[C@H](Cc2ccccc2)NC(=O)[C@H](CCCNC(=N)N)NC(=O)[C@@H]2CCCN2C(=O)[C@H]2CCCN2C1=O | 190 nM |  | > 100000 nM | < 20% | < 20% | < 20% | 79.4 nM | 1 nM | 79 | 
CCCC[C@@H]1NC(=O)[C@H](CO)NC(=O)[C@H](CN)NC(=O)[C@H](Cc2ccccc2)NC(=O)[C@H](Cc2ccccc2)NC(=O)[C@H](CCCNC(=N)N)NC(=O)[C@@H]2CCCN2C(=O)[C@H]2CCCN2C1=O (cyclo(RFF[Dap]S[Nle][dP]P)) | > 100000 nM | < 20% | > 100000 nM | < 20% | < 20% | < 20% | 316 nM | 0.794 nM | 430 | 
N=C(N)NCCC[C@@H]1NC(=O)[C@H](Cc2ccccc2)NC(=O)[C@H](Cc2ccccc2)NC(=O)[C@H](CCCNC(=N)N)NC(=O)[C@@H]2CCCN2C(=O)[C@H]2CCCN2C(=O)[C@H](Cc2ccccc2)NC(=O)[C@H](CO)NC1=O | > 100000 nM | < 20% | > 100000 nM | < 20% | < 20% | < 20% | 79.4 nM | 1 nM | 79 | 
CCCC[C@@H]1NC(=O)[C@H](CO)NC(=O)[C@H](CC(N)=O)NC(=O)[C@H](CCc2ccccc2)NC(=O)[C@H](Cc2ccccc2)NC(=O)[C@H](CCCNC(=N)N)NC(=O)[C@@H]2CCCN2C(=O)[C@H]2CCCN2C1=O (cyclo(RF[hPhe]NS[Nle][dP]P)) | > 100000 nM | < 20% | > 100000 nM | < 20% | < 20% | < 20% | 501 nM | 0.631 nM | 790 | 3 to 6
CCCC[C@@H]1NC(=O)[C@H](CO)NC(=O)[C@H](CCCNC(=N)N)NC(=O)[C@H](CCc2ccccc2)NC(=O)[C@H](Cc2ccccc2)NC(=O)[C@H](CCCNC(=N)N)NC(=O)[C@@H]2CCCN2C(=O)[C@H]2CCCN2C1=O (cyclo(RF[hPhe]RS[Nle][dP]P)) | 400 nM |  | > 100000 nM | < 20% | < 20% | < 20% | 12.6 nM | 0.316 nM | 37 | 
